Measured values reported in ChEMBL document CHEMBL1150164, “New cytotoxic xenia diterpenoids from the Formosan soft coral Xenia umbellata” (2002).
In brackets after ≈: the same amount, converted by molar mass.

Key:
Format in all cases: functional
Conditions in all cases: read-out: ED50 (the source's name)
A549 = test: Cytotoxicity against human A549 cells
In short: (§1)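 In vitro cytotoxicity against cultured human tumour cell lines: A549 (lung adenocarcinoma) and HT-29 (colon adenocarcinoma), both obtained from a cell-line collection.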

P388 = test: Cytotoxicity against mouse P388 cells
In short: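 Murine P-388 lymphocytic leukaemia cells, supplied by an academic laboratory, were exposed to compounds in culture and cytotoxicity was measured in vitro.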

HT-29 = test: Cytotoxicity against human HT-29 cells; in short: as §1

SMILES: C=C1CC[C@@H]2O[C@@]2(C)CC[C@H]2[C@H]1C(=O)O[C@@]2(/C=C/C=C(C)C)CO
- EC50 (A549): 18.8 µg/mL (≈ 56.6 µM)
- EC50 (P388): 3.66 µg/mL (≈ 11 µM)
- EC50 (HT-29): 5.33 µg/mL (≈ 16 µM)

SMILES: C=C1CC/C=C(\C)CC[C@@H]2/C(=C\CC3OC3(C)C)COC(=O)[C@@H]12 (stereo partly specified)
- EC50 (A549): 11.2 µg/mL (≈ 35.4 µM)
- EC50 (P388): 2.87 µg/mL (≈ 9.07 µM)
- EC50 (HT-29): 21.1 µg/mL (≈ 66.7 µM)

SMILES: C=C1CC[C@@H]2/C(=C\C=C\C(C)(C)O)COC(=O)[C@H]2C(=C)CCC1OO (stereo partly specified)
- EC50 (A549): 4.77 µg/mL (≈ 13.7 µM)
- EC50 (P388): 0.04 µg/mL (≈ 0.115 µM)
- EC50 (HT-29): 8.31 µg/mL (≈ 23.8 µM)

SMILES: C=C1CC/C=C(\C)CC[C@@H]2/C(=C\C=C\C(C)(C)O)CO[C@H](O)[C@@H]12
- EC50 (A549): 4.85 µg/mL (≈ 15.2 µM)
- EC50 (P388): 3.45 µg/mL (≈ 10.8 µM)
- EC50 (HT-29): 12.9 µg/mL (≈ 40.5 µM)

SMILES: C=C1CC[C@@H]2O[C@@]2(C)CC[C@@H]2/C(=C\CC3OC3(C)C)COC(=O)[C@@H]12 (stereo partly specified)
- EC50 (A549): 11.6 µg/mL (≈ 34.9 µM)
- EC50 (P388): 3.35 µg/mL (≈ 10.1 µM)
- EC50 (HT-29): 7.77 µg/mL (≈ 23.4 µM)

SMILES: C=C1CC/C=C(\C)CC[C@@H]2/C(=C\C=C\C(C)(C)O)[C@@H](OC)O[C@H](OC)[C@@H]12 [XENIBECIN]
- EC50 (A549): 13.4 µg/mL (≈ 37 µM)
- EC50 (P388): 3.96 µg/mL (≈ 10.9 µM)
- EC50 (HT-29): 12.5 µg/mL (≈ 34.5 µM)

SMILES: C=C1CC[C@@H]2O[C@@]2(C)CC[C@H](/C(=C\CC2OC2(C)C)COC(C)=O)[C@H]1C(=O)OC (stereo partly specified) [XENITACIN]
- EC50 (A549): 3.26 µg/mL (≈ 8.02 µM)
- EC50 (P388): 1.09 µg/mL (≈ 2.68 µM)
- EC50 (HT-29): 1.12 µg/mL (≈ 2.76 µM)
